Converted amounts (≈) assume the structure as drawn. The source made the active and inactive calls. The rule behind the calls is not given here.
Experiments:
[1] = molecular target: T1, Nuclear factor erythroid 2-related factor 2 (Homo sapiens) (UniProt Q16236); assay: Activation of Nrf2 in human LO2 cells cotreated with Nrf2 siRNA assessed as increase in NQO1 mRNA expression level at 20 uM by qRT-PCR analysis; type: cell-based
T1 sequence (whole entry): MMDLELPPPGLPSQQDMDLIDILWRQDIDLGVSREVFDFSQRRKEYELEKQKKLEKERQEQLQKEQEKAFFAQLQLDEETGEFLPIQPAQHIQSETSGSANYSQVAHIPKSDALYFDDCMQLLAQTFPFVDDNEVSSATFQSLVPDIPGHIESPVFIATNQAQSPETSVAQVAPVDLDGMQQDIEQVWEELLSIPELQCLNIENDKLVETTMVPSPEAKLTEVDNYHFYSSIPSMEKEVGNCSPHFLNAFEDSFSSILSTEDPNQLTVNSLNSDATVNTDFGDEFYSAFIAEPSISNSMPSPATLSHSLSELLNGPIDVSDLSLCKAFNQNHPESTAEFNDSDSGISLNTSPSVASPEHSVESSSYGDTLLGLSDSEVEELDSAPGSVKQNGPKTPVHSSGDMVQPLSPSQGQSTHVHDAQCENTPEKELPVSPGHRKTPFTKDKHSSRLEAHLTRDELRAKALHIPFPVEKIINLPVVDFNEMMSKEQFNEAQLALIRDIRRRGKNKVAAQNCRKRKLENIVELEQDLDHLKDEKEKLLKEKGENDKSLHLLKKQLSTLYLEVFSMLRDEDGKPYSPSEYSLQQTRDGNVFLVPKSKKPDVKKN
In short: (§1)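 LO2 cells plated at 7 × 10^5 per 60 mm dish and transfected with 50 nM Nrf2 siRNA (scrambled siRNA as control). After 24 h, fresh medium was added and cells grown a further 48 h. Then 20 μM compound for 12 h. Nrf2, NQO1, GCLM and HO-1 mRNA measured by qRT-PCR, normalized to GAPDH, as fold over control.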

[2] = molecular target: T1, Nuclear factor erythroid 2-related factor 2 (Homo sapiens); assay: Activation of Nrf2 in human LO2 cells assessed as increase in GCLM mRNA expression level by qRT-PCR analysis; type: cell-based
In short: (§2)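 LO2 cells in DMEM with 10% FBS were exposed to 0, 2.5, 5, 10, 20 or 40 μM compound for 12 h. Transcripts measured by qRT-PCR: 40 cycles of 95 °C for 5 s and 60 °C for 30 s. Normalized to GAPDH and expressed as fold over the untreated control. Mean ± SD, n = 3.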

[3] = molecular target: T1, Nuclear factor erythroid 2-related factor 2 (Homo sapiens); assay: Activation of Nrf2 in human LO2 cells assessed as increase in GCLC mRNA expression level by qRT-PCR analysis; type: cell-based; in short: as §2
[4] = molecular target: T1, Nuclear factor erythroid 2-related factor 2 (Homo sapiens); assay: Activation of Nrf2 in human LO2 cells cotreated with Nrf2 siRNA assessed as increase in HO-1 mRNA expression level at 20 uM by qRT-PCR analysis; type: cell-based; in short: as §1
[5] = test system: Mus musculus; assay: Hepatoprotective activity against APAP-induced liver injury in C57BL/6 mouse assessed as increase in GST levels administered ip for 7 consecutive days followed by APAP challenge 1 hr post last compound dose and measured after 24 hrs; type: functional, organism-based
In short: (§3)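 Female C57BL/6 mice (20–25 g, n = 10/group) received 10, 50 or 100 mg/kg/day ip in saline for 7 days. One hour after the last dose they received APAP 300 mg/kg in saline. Killed 24 h later. Serum ALT/AST by kit. Liver homogenates (pH 7.0 phosphate) used for GSH (A420, μmol/g protein), GST (A412, U/mg protein) and SOD. Liver also analyzed by western blot (β-actin normalized), qRT-PCR (GAPDH normalized) and H&E.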

[6] = test system: L02; assay: Hepatoprotective activity against APAP-induced cell injury in human LO2 cells assessed as increase in cell viability at 20 uM pretreated for 24 hrs followed by APAP treatment measured after 24 hrs by MTT assay; type: functional
In short: (§4)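 LO2 cells plated for 12 h and pretreated for 24 h with 5, 10 or 20 μM compound. One arm was first transfected with 50 nM Nrf2 siRNA before receiving 20 μM compound. Medium then replaced with medium containing 8 mM APAP for 24 h. Viability by MTT at A570. Mean ± SD of three experiments.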

[7] = test system: Mus musculus; assay: In vivo activation of Nrf2 in APAP-induced liver injury in C57BL/6 mouse assessed as increase in GCLM mRNA expression level administered ip for 7 consecutive days followed by APAP challenge 1 hr post last compound dose and measured after 24 hrs by qRT-PCR analysis; type: functional, organism-based; in short: as §3
[8] = molecular target: T1, Nuclear factor erythroid 2-related factor 2 (Homo sapiens); assay: Activation of Nrf2 in human LO2 cells assessed as increase in HO-1 mRNA expression level by qRT-PCR analysis; type: cell-based; in short: as §2
[9] = test system: Mus musculus; assay: In vivo activation of Nrf2 in APAP-induced liver injury in C57BL/6 mouse assessed as increase in NQO1 protein expression level at 10 to 100 mg/kg, ip administered for 7 consecutive days followed by APAP challenge 1 hr post last compound dose and measured after 24 hrs by Western blot analysis; type: functional, organism-based; in short: as §3
[10] = Intrinsic aqueous solubility of the compound by potentiometric titration method; type: physicochemical
In short: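 Intrinsic aqueous solubility and logD at pH 7.4 determined by Avdeef-Bucher potentiometric titration on a pION Gemini Profiler.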

[11] = test system: L02; assay: Hepatoprotective activity against APAP-induced cell injury in human LO2 cells cotreated with Nrf2 siRNA assessed as cell viability at 20 uM pretreated for 24 hrs followed by APAP treatment measured after 24 hrs by MTT assay; type: functional; conditions: read-out: Activity; in short: as §4
[12] = test system: Mus musculus; assay: In vivo activation of Nrf2 in APAP-induced liver injury in C57BL/6 mouse assessed as increase in HO-1 protein expression level at 10 to 100 mg/kg, ip administered for 7 consecutive days followed by APAP challenge 1 hr post last compound dose and measured after 24 hrs by Western blot analysis; type: functional, organism-based; in short: as §3
[13] = test system: Mus musculus; assay: Hepatoprotective activity against APAP-induced liver injury in C57BL/6 mouse assessed as reduction in serum AST levels administered ip for 7 consecutive days followed by APAP challenge 1 hr post last compound dose and measured after 24 hrs; type: functional, organism-based; in short: as §3
[14] = molecular target: T1, Nuclear factor erythroid 2-related factor 2 (Homo sapiens); assay: Induction of Nrf2 nuclear translocation in human LO2 cells assessed as Nrf2 binding to antioxidant response element after 12 hrs by DAPI staining based immunofluorescence assay; type: cell-based
In short: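 LO2 cells grown on coverslips for 24 h, then treated 12 h with compound (5 or 20 μM); 80 μM tBHQ served as reference. Cells fixed, probed with anti-Nrf2 and a DyLight 488 anti-rabbit secondary, nuclei stained with DAPI. Imaged by confocal microscopy.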

[15] = test system: Mus musculus; assay: In vivo activation of Nrf2 in APAP-induced liver injury in C57BL/6 mouse assessed as increase in NQO1 mRNA expression level administered ip for 7 consecutive days followed by APAP challenge 1 hr post last compound dose and measured after 24 hrs by qRT-PCR analysis; type: functional, organism-based; in short: as §3
[16] = test system: L02; assay: Cytotoxicity against human LO2 cells up to 160 uM after 24 hrs by MTT assay; type: cell-based; conditions: l02, 24 h
In short: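 LO2 cells plated for 12 h, then treated for 24 h with 0, 0.2, 2, 20, 40, 80 or 160 μM compound diluted in medium from a DMSO stock. MTT (5 mg/mL stock) added for 4 h, formazan dissolved in DMSO, A570 read. Viability computed from OD relative to DMSO control and blank. Mean ± SD of three experiments.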

- Activity [1]: Active
- Activity [2]: Dose-dependent effect
- Activity [3]: Dose-dependent effect
- Activity [4]: Active
- Activity [8]: Dose-dependent effect
- solubility [10]: 250 µM (≈ 68.3 µg/mL)
- Activity [14]: Dose-dependent effect
Compound: Cc1ccc(-c2noc(-c3ccc(F)c(F)c3)n2)cn1
- Activity [5]: Dose-dependent effect
- Activity [6]: 80%
- Activity [7]: Dose-dependent effect
- Activity [9]: Active
- viability at 20 µM [11]: 50%
- Activity [12]: Active
- Activity [13]: Dose-dependent effect
- Activity [15]: Dose-dependent effect
- Activity [16]: <= 7%
